Source: ChEMBL document CHEMBL3352044, “Synthesis and structure-activity relationship studies of N-benzyl-2-phenylpyrimidin-4-amine derivatives as potent USP1/UAF1 deubiquitinase inhibitors with anticancer activity against nonsmall cell lung cancer” (J Med Chem, 2014)
In brackets after ≈: the same amount, converted by molar mass.

Legend:
[1] = Stability of the compound in mouse plasma after 2 hrs; type: ADME, cell-free; conditions: read-out: Stability
How it was run: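 Mouse plasma incubation for 2 h; percent compound remaining.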

[2] = biological target: T1, 5-hydroxytryptamine receptor 2C (Homo sapiens) (UniProt P28335); assay: Inhibition of 5-HT2C (unknown origin) at 10 uM
T1 sequence (whole entry): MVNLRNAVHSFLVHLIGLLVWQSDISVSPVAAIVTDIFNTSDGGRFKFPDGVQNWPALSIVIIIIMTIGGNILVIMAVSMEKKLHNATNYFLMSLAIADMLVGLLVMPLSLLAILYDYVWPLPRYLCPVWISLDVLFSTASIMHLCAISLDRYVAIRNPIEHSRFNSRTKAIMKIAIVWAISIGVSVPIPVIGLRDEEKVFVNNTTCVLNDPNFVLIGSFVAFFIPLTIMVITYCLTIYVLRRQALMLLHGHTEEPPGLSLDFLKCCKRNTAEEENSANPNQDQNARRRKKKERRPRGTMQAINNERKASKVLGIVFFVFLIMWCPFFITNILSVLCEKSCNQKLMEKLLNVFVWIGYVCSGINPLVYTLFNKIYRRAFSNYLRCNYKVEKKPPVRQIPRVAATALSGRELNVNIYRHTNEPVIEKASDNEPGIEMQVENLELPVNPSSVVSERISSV
How it was run: (§1)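 Single concentration of 10 μM in an 80-target panel of GPCRs, ion channels and transporters; percent inhibition recorded.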

[3] = Lipophilicity, log D of the compound at pH 7.4 by shake-flask method; type: physicochemical; conditions: buffer
How it was run: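 Log D at pH 7.4 by miniaturized (scaled-down) shake-flask method.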

[4] = biological target: T2, Peroxisome proliferator-activated receptor gamma (Homo sapiens) (UniProt P37231); assay: Inhibition of PPARgamma (unknown origin) at 10 uM; how it was run: as §1
T2 sequence (whole entry): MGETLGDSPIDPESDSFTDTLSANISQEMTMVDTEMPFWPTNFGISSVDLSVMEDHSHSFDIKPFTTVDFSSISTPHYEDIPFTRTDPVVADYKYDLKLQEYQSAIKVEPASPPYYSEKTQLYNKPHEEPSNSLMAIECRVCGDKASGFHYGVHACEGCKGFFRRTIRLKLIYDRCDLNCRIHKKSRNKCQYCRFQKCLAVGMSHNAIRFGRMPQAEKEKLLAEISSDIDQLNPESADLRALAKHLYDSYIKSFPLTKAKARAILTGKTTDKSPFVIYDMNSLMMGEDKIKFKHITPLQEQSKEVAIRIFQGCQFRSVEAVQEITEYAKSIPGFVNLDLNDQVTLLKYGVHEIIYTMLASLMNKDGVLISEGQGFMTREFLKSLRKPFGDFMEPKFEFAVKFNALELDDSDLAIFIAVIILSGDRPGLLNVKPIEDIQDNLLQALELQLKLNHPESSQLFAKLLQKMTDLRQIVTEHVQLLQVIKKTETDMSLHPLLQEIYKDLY

Homo sapiens = species: Homo sapiens; assay: Inhibition of Calcium channel (unknown origin) at 10 uM; how it was run: as §1
[5] = Cytotoxicity against human H1299 cells assessed as reduction in colony formation at 5 uM after 7 days; type: functional; conditions: NCI-H1299, 168 h, read-out: INH
How it was run: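 H1299 cells seeded at 200 cells/well, attached overnight, then exposed to 5 μM compound or equal volume DMSO. After 7 days, fixed with 20% methanol and stained with 0.1% crystal violet; percent survival scored versus DMSO control.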

[6] = Kinetic aqueous solubility of the compound in PBS at pH 7.4; type: physicochemical; conditions: read-out: Kinetic_solubility
[7] = biological target: Melatonin receptor type 1A (Homo sapiens) (UniProt P48039); assay: Inhibition of MT1 (unknown origin) at 10 uM; how it was run: as §1
[8] = Chemical stability of the compound in PBS buffer at pH 7.4 after 48 hrs; type: physicochemical; conditions: read-out: Stability
How it was run: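 PBS buffer pH 7.4 for 48 h; percent compound remaining.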

[9] = biological target: 5-hydroxytryptamine receptor 2B (Homo sapiens) (UniProt P41595); assay: Inhibition of 5-HT2B (unknown origin) at 10 uM; how it was run: as §1
Liver microsome [10] = assay: Half life in rat liver microsomes in presence of NADPH; type: ADME
How it was run: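 Rat liver microsomes with NADPH; half-life in minutes.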

[11] = Permeability of the compound from apical to basolateral direction in human Caco2 cells; type: ADME, cell-based; conditions: caco-2
Liver = assay: Half life in mouse liver microsomes; type: ADME
How it was run: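 Incubated with mouse liver microsomes in the presence of NADPH, run by a contract lab; read-out is the half-life (T1/2) in minutes.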

Liver microsome [12] = assay: Half life in human liver microsomes; type: ADME
How it was run: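 Human liver microsomes in the presence of NADPH; half-life (min).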

[13] = biological target: T3, Adenosine receptor A3 (Homo sapiens) (UniProt P0DMS8); assay: Inhibition of adenosine A3 receptor (unknown origin) at 10 uM; how it was run: as §1
T3 sequence (whole entry): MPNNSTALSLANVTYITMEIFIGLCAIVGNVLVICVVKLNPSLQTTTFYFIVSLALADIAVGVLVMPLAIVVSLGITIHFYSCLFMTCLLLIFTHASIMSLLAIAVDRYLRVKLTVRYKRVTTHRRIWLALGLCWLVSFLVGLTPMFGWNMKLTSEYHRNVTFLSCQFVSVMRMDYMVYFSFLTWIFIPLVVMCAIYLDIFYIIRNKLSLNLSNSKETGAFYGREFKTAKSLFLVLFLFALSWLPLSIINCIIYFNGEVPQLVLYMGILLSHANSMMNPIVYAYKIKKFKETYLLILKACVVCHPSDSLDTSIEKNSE

[14] = biological target: 5-hydroxytryptamine receptor 2A (Homo sapiens) (UniProt P28223); assay: Inhibition of 5-HT2A (unknown origin) at 10 uM; how it was run: as §1
Sequence of 5-hydroxytryptamine receptor 2A (Homo sapiens) (P28223 whole entry): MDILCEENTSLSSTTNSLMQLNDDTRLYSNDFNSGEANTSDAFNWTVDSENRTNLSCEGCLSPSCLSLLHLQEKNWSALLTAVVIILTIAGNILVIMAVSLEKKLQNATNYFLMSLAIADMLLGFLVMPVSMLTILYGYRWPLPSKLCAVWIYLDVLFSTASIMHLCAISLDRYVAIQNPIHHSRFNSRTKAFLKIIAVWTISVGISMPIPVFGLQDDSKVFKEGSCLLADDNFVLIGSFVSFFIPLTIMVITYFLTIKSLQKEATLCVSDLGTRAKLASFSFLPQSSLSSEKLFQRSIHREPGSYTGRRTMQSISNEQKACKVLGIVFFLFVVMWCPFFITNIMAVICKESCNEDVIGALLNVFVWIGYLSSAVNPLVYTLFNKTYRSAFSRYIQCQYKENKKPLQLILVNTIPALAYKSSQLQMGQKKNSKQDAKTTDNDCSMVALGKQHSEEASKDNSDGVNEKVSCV

Sequence of 5-hydroxytryptamine receptor 2B (Homo sapiens) (P41595 whole entry): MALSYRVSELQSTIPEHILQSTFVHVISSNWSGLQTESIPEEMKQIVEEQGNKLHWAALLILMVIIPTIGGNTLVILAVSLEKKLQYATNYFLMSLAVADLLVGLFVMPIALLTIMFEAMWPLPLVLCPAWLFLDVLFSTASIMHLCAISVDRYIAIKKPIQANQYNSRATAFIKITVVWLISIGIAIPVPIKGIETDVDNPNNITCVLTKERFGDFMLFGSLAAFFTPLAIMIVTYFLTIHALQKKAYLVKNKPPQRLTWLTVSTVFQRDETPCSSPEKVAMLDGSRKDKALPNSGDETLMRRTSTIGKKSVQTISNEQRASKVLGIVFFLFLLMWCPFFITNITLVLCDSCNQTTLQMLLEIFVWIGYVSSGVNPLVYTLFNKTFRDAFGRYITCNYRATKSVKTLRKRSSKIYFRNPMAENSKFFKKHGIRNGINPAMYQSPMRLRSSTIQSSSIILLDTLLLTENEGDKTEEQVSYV
Sequence of Melatonin receptor type 1A (Homo sapiens) (P48039 whole entry): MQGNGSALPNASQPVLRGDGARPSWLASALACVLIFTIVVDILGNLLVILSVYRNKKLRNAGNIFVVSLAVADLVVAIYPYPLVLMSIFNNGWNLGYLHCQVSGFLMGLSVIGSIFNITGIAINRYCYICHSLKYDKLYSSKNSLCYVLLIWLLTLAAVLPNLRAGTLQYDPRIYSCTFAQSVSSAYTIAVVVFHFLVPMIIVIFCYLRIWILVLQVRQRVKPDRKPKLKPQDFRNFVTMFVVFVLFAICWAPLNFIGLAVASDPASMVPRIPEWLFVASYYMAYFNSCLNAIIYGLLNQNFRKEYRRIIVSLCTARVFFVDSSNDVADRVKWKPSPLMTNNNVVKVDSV

remaining at 2 h [1]: 99%
inhibition [2]: > 50%
logD [3]: 1.97
inhibition [4]: > 50%
inhibition (Homo sapiens): > 50%
solubility kinetic [6]: 86 µM (≈ 33.1 µg/mL)
inhibition [7]: > 50%
remaining at 48 h [8]: 99%
inhibition [9]: > 50%
t1/2 (Liver microsome [10]): 15 min
Papp [11]: 22.98 ×10⁻⁶ cm/s
t1/2 (Liver): 15 min
t1/2 (Liver microsome [12]): 26 min
inhibition [13]: > 50%
inhibition [14]: > 50%
Compound: Cc1cnc(-c2ccccc2C(C)C)nc1NCc1ccc(-n2ccnn2)cc1
inhibition at 5 µM [5]: > 70%
